Converted amounts (≈) assume the structure as drawn.
How the values were obtained:
[1] = Antioxidant activity assessed as inhibition of AAPH-induced linoleic acid lipid peroxidation at 1 x 10^-4 M by UV-absorbance method relative to control; assay type: functional
Outline: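 Linoleic acid peroxidation: 16 mM sodium linoleate dispersion in 0.05 M phosphate buffer pH 7.4 at 37 °C under air, initiated by AAPH (40 mM solution); compound at 1 × 10^-4 M; oxidation followed at 234 nm. At least triplicate.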

Glycine max = test: Inhibition of soybean LOX assessed as reduction in conversion of sodium linoleate to 13-hydroperoxylinoleic acid at 1 x 10^-4 M relative to control
Outline: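 Soybean lipoxygenase incubated at room temperature with sodium linoleate (0.1 mM) and test compound (DMSO stocks); formation of 13-hydroperoxylinoleic acid read at 234 nm. Single-point screening at 1 × 10^-4 M; IC50 from several concentrations. At least triplicate.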

[2] = Growth inhibition of human Molt4/C8 cells after 72 hrs by MTT assay; assay type: functional, cell-based; details: MOLT-4, 72 h
[3] = Growth inhibition of mouse L1210 cells after 72 hrs by MTT assay; assay type: functional, cell-based; details: L1210, 72 h
[4] = Growth inhibition of human HeLa cells after 72 hrs by MTT assay; assay type: functional, cell-based
[5] = Antioxidant activity assessed as DPPH radical scavenging activity at 100 uM after 60 mins relative to control; assay type: functional
Outline: (§1)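 Compound in DMSO added to DPPH in absolute ethanol, 0.1 mM final; absorbance at 517 nm after 20 and 60 min at room temperature. At least triplicate.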

[6] = Growth inhibition of human SW620 cells after 72 hrs by MTT assay; assay type: functional, cell-based; details: SW-620, 72 h
Outline: (§2)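 Modified NCI DTP protocol: cells in DMEM with 10% FBS, 2 mM glutamine, antibiotics, 37 °C, 5% CO2; seeded 1 × 10^4 to 3 × 10^4 cells/ml on day 0, exposed to five 10-fold dilutions (10^-8 to 10^-4 M) for 72 h; solvent control. MTT read-out; quadruplicate points in three experiments; IC50 by linear regression of growth percentages bracketing 50%.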

[7] = Growth inhibition of human CEM cells after 72 hrs by MTT assay; assay type: functional, cell-based; details: CCRF-CEM
[8] = Growth inhibition of human NCI-H460 cells after 72 hrs by MTT assay; assay type: functional, cell-based; details: NCI-H460, 72 h; outline: as §2
[9] = Growth inhibition of human MCF7 cells after 72 hrs by MTT assay; assay type: functional, cell-based; details: MCF7, 72 h; outline: as §2
[10] = Growth inhibition of human MIAPaCa2 cells after 72 hrs by MTT assay; assay type: functional, cell-based; details: MIA PaCa-2, 72 h
[11] = Antioxidant activity assessed as DPPH radical scavenging activity at 100 uM after 20 mins relative to control; assay type: functional; outline: as §1
Bacillus cereus = test: Antibacterial activity against Bacillus cereus ATCC 11778 after 18 hrs by serial microdilution broth assay; assay type: functional; details: ATCC 11778, 18 h
Outline: (§3)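 Broth microdilution MIC per EUCAST for aerobic bacteria in Mueller-Hinton broth, serial dilution 1000 to 0.78125 µg/ml from 10 mg/ml DMSO stocks. Inoculum from trypticase soy broth cultures (18 h, 37 °C), set to 0.5 McFarland in PBS pH 7.4, diluted 1:10. 18 h aerobic incubation at 35 °C in dark, then TTC 0.5 mg/ml for 3 h, HCl-isopropanol, A490. MIC = lowest concentration giving 50% inhibition versus untreated; duplicates.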

Staphylococcus aureus [12] = test: Antibacterial activity against methicillin resistant Staphylococcus aureus MFBF 10679 after 18 hrs by serial microdilution broth assay; assay type: functional; details: MFBF 10679, 18 h
Outline: (§4)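 EUCAST-based broth microdilution in Mueller-Hinton broth. Glycerol stock cultures grown in trypticase soy broth 18 h at 37 °C; inoculum in PBS pH 7.4 at 0.5 McFarland, diluted 1:10 in broth. Compounds from DMSO stocks, 1000 to 0.78125 µg/ml; 18 h aerobic, 35 °C, dark. TTC 0.5 mg/ml added, 3 h, then HCl/isopropanol, A490. MIC = lowest concentration giving 50% inhibition vs untreated; duplicates, averaged.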

Enterococcus faecalis [13] = test: Antibacterial activity against vancomycin resistant Enterococcus faecalis MFBF 11419 after 18 hrs by serial microdilution broth assay; assay type: functional; details: MFBF 11419, 18 h; outline: as §4
Staphylococcus aureus [14] = test: Antibacterial activity against methicillin resistant Staphylococcus aureus MFBF 10682 after 18 hrs by serial microdilution broth assay; assay type: functional; details: MFBF 10682, 18 h; outline: as §4
Staphylococcus aureus [15] = test: Antibacterial activity against methicillin sensitive Staphylococcus aureus ATCC 25213 after 18 hrs by serial microdilution broth assay; assay type: functional; details: ATCC 25213, 18 h; outline: as §3
Staphylococcus aureus [16] = test: Antibacterial activity against Staphylococcus aureus ATCC 6538 after 18 hrs by serial microdilution broth assay; assay type: functional; details: ATCC 6538, 18 h; outline: as §3
Pseudomonas aeruginosa [17] = test: Antibacterial activity against Pseudomonas aeruginosa ATCC 9027 after 18 hrs by serial microdilution broth assay; assay type: functional; details: ATCC 9027, 18 h; outline: as §4
Bacillus pumilus = test: Antibacterial activity against Bacillus pumilus NCTC 8241 after 18 hrs by serial microdilution broth assay; assay type: functional; details: NCTC 8241, 18 h; outline: as §3
Candida albicans = test: Antifungal activity against Candida albicans ATCC 90028 after 18 hrs by serial microdilution broth assay; assay type: functional; details: ATCC 90028, 18 h
Outline: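 Yeast microdilution in RPMI 1640 with glutamine plus 2% glucose, 1000 to 0.78125 µg/ml from 10 mg/ml DMSO stocks. Growth read with XTT (10 mg/ml) mixed 7:1 with menadione (1 mg/ml in acetone), absorbance at 540 nm. MIC taken as lowest concentration giving 50% growth inhibition versus untreated cells; tests in duplicate.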

Staphylococcus aureus [18] = test: Antibacterial activity against methicillin sensitive Staphylococcus aureus ATCC 25923 after 18 hrs by serial microdilution broth assay; assay type: functional; details: ATCC 25923, 18 h; outline: as §4
Enterococcus faecalis [19] = test: Antibacterial activity against vancomycin susceptible Enterococcus faecalis ATCC 29212 after 18 hrs by serial microdilution broth assay; assay type: functional; details: ATCC 29212, 18 h; outline: as §3
Bacillus spizizenii = test: Antibacterial activity against Bacillus subtilis ATCC 6633 after 18 hrs by serial microdilution broth assay; assay type: functional; details: ATCC 6633, 18 h; outline: as §3
Escherichia coli = test: Antibacterial activity against Escherichia coli ATCC 10535 after 18 hrs by serial microdilution broth assay; assay type: functional; details: ATCC 10535, 18 h; outline: as §3
Pseudomonas aeruginosa [20] = test: Antibacterial activity against Pseudomonas aeruginosa ATCC 27853 after 18 hrs by serial microdilution broth assay; assay type: functional; details: ATCC 27853, 18 h; outline: as §3
Pseudomonas aeruginosa [21] = test: Antibacterial activity against multi-drug resistant Pseudomonas aeruginosa MFBF after 18 hrs by serial microdilution broth assay; assay type: functional; outline: as §4

Row | inhibition (Glycine max) [%] | SMILES | inhibition [1] [%] | IC50 [2] [µM] | IC50 [3] [µM] | IC50 [4] [µM] | Activity [5] [%] | IC50 [6] [µM] | IC50 [7] [µM] | IC50 [8] [µM] | IC50 [9] [µM] | IC50 [10] [µM] | Activity [11] [%] | further results
1 | 33.4 | COc1cc(NC(C)CCCNC(=O)NNC(=O)Nc2ccc(O)cc2)c2ncccc2c1 (centres undefined) | 61.9 | 104 | 95 | 85 | 100 | > 100 | 111 | > 100 | 2.6 | 142 | 99.3 | 
2 | 11.8 | COc1cc(NC(C)CCCNC(=O)Nc2cccc(Cl)c2)c2ncccc2c1 (centres undefined) | 84.1 | 21 | 17 | 17 | 35.7 | 26 | 22 | 37 | 11 | 21 |  | 
3 | 49.9 | COc1cc(NC(C)CCCNC(=O)Nc2ccc(O)cc2)c2ncccc2c1 (centres undefined) | 54 | 21 | 21 | 70 | 94.5 | 30 | 23 | 34 | 5.2 | 57 | 95.5 | 
4 |  | COc1cc(NC(C)CCCN)c2ncccc2c1 (centres undefined) [PRIMAQUINE] |  |  |  |  |  |  |  |  |  |  |  | MIC50 (Bacillus cereus): 70 µg/mL (≈ 270 µM); MIC50 (Staphylococcus aureus [12]): 70 µg/mL (≈ 270 µM); MIC50 (Enterococcus faecalis [13]): > 100 µg/mL; MIC50 (Staphylococcus aureus [14]): 60 µg/mL (≈ 231 µM); MIC50 (Staphylococcus aureus [15]): 70 µg/mL (≈ 270 µM); MIC50 (Staphylococcus aureus [16]): 70 µg/mL (≈ 270 µM); MIC50 (Pseudomonas aeruginosa [17]): 70 µg/mL (≈ 270 µM); MIC50 (Bacillus pumilus): 70 µg/mL (≈ 270 µM); MIC50 (Candida albicans): 350 µg/mL (≈ 1350 µM); MIC50 (Staphylococcus aureus [18]): 70 µg/mL (≈ 270 µM); MIC50 (Enterococcus faecalis [19]): > 100 µg/mL; MIC50 (Bacillus spizizenii): 80 µg/mL (≈ 308 µM); MIC50 (Escherichia coli): 65 µg/mL (≈ 251 µM); MIC50 (Pseudomonas aeruginosa [20]): 65 µg/mL (≈ 251 µM); MIC50 (Pseudomonas aeruginosa [21]): 70 µg/mL (≈ 270 µM)
5 |  | C[C@@H](c1ncncc1F)[C@](O)(Cn1cncn1)c1ccc(F)cc1F [VORICONAZOLE] |  |  |  |  |  |  |  |  |  |  |  | MIC50 (Candida albicans): 0.5 µg/mL (≈ 1.43 µM)
6 | 48.3 | COc1cc(NC(C)CCCNC(=O)Nc2cccc(C(F)(F)F)c2)c2ncccc2c1 (centres undefined) | 71.8 | 20 | 9.2 | 14 | 47.7 | 22 | 19 | 21 | 3.3 | 17 | 31.3 | 
7 | 41.6 | COc1cc(NC(C)CCCNC(=O)NNC(=O)Nc2cccc(O)c2)c2ncccc2c1 (centres undefined) | 52.2 | 85 | 160 | 180 | 100 | 17 | 143 | > 100 | 1.1 | 129 | 96.5 | 
8 | 21.6 | COc1cc(NC(C)CCCNC(=O)Nc2ccc(Cl)cc2)c2ncccc2c1 (centres undefined) | 81.9 | 24 | 19 | 18 | 37 | 28 | 24 | 34 | 12 | 22 | 24 | 
9 | 51.4 | COc1cc(NC(C)CCCNC(=O)NNC(=O)Nc2cccc(C(F)(F)F)c2)c2ncccc2c1 (centres undefined) | 52.6 | 36 | 4 | 4.9 | 91.2 | 21 | 6.9 | 20 | 0.19 | 5.6 | 98.3 | 
